Experiments:
HCT-8 = experiment: In vitro for cytotoxicity against human colon tumor cells (HCT-8) in culture; assay type: functional, cell-based
L1210 = experiment: In vitro for cytotoxicity against murine leukemia cells (L1210); assay type: functional, cell-based; conditions: Mus musculus
[1] = system: Lewis lung carcinoma cell line; experiment: In vivo for antitumor activity against Lewis lung carcinoma; assay type: functional, Mus musculus
Procedure, shortened: (§1)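 Mice inoculated intravenously with 10^6 Lewis lung carcinoma cells, then drug intraperitoneally in 0.1 mL 30% v/v ethanol-water on days 5, 9 and 13. D50 (mg/kg per day for 50% ILS) taken from dose-response graph. ILS at optimal dose versus untreated tumor-bearing controls. Survivors counted at 40 days.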

[2] = system: Lewis lung carcinoma cell line; experiment: Evaluated in vivo for antitumor activity against Lewis lung carcinoma; assay type: functional, Mus musculus; procedure, shortened: as §1
P388 [3] = experiment: In vivo for antitumor activity against P388 leukemia.; assay type: functional, Mus musculus
Procedure, shortened: (§2)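 Mice given 10^6 P388 leukemia cells intraperitoneally, then drug intraperitoneally in 0.1 mL 30% v/v ethanol-water on days 1, 5 and 9. D50 (mg/kg per day giving 50% ILS) read from dose-response graph. ILS at optimal dose versus untreated controls. Long-term survival counted at 30 days.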

P388 [4] = experiment: In vivo for antitumor activity against P388 leukemia; assay type: functional, Mus musculus; procedure, shortened: as §2
poly[d(A-T)] = experiment: Binding constant relative to amsacrine (Δlog K) for DNA binding by ethidium bromide displacement; conditions: Bos taurus

With `CNc1cc(NS(C)(=O)=O)ccc1Nc1c2cccc(OC)c2nc2c(OC)cccc12` the IC50 (HCT-8) was 160 nM, the IC50 (L1210) was 130 nM and the ILSmax [1] was 116%. It also gave an OD [1] of 65 mg/kg, a D50 [2] of 30 mg/kg and an OD (P388 [3]) of 150 mg/kg. It also gave a D50 (P388 [4]) of 25 mg/kg and an ILSmax (P388 [4]) of 14%.

For `CNc1cc(NS(C)(=O)=O)ccc1Nc1c2ccccc2nc2c(C)c(C)ccc12`, the IC50 (HCT-8) was 76 nM, the IC50 (L1210) was 43 nM and the ILSmax [1] was 155%. It also gave an OD [1] of 20 mg/kg, a D50 [2] of 10 mg/kg and an OD (P388 [3]) of 13.3 mg/kg. For the same compound, the D50 (P388 [4]) was 7 mg/kg and the ILSmax (P388 [4]) was 148%.

In the case of `CNc1cc(NS(C)(=O)=O)ccc1Nc1c2ccc(OC)cc2nc2c(C)cccc12`, the IC50 (HCT-8) is reported as 29 nM, the IC50 (L1210) is reported as 16 nM and the ILSmax [1] is reported as 50%. The OD [1] was 4 mg/kg, the D50 [2] was 4 mg/kg and the OD (P388 [3]) was 1.8 mg/kg. The D50 (P388 [4]) was 0.3 mg/kg and the ILSmax (P388 [4]) was 166%.

Compound `COc1cc(NS(C)(=O)=O)ccc1Nc1c2ccccc2nc2c(C)cccc12` has a Δlog K (poly[d(A-T)]) of 0.46.

For `COc1cc(NS(C)(=O)=O)ccc1Nc1c2ccccc2nc2cc(F)ccc12`, the Δlog K (poly[d(A-T)]) was -0.03.

In the case of `CNc1cc(NS(C)(=O)=O)ccc1Nc1c2ccccc2nc2cc(F)ccc12`, the IC50 (HCT-8) is reported as 460 nM, the IC50 (L1210) is reported as 94 nM and the ILSmax [1] is reported as 79%. For the same compound, the OD [1] was 45 mg/kg, the D50 [2] was 20 mg/kg and the OD (P388 [3]) was 45 mg/kg. The D50 (P388 [4]) was 15 mg/kg and the ILSmax (P388 [4]) was 157%.

`CNC(=O)c1ccc2c(Nc3ccc(NS(C)(=O)=O)cc3NC)c3ccccc3nc2c1` was tested, and the IC50 (HCT-8) was over 104 nM, the IC50 (L1210) was over 1600 nM and the OD (P388 [3]) was 65 mg/kg. For the same compound, the D50 (P388 [4]) was 30 mg/kg and the ILSmax (P388 [4]) was 62%.

`CNc1cc(NS(C)(=O)=O)ccc1Nc1c2ccc(Cl)cc2nc2c(OC)cccc12` gave an IC50 (HCT-8) of 143 nM, an IC50 (L1210) of 120 nM and an ILSmax [1] of 159%. The OD [1] was 45 mg/kg, the D50 [2] was 13 mg/kg and the OD (P388 [3]) was 65 mg/kg. The D50 (P388 [4]) was 20 mg/kg and the ILSmax (P388 [4]) was 236%.

For `CNc1cc(NS(C)(=O)=O)ccc1Nc1c2ccc(F)cc2nc2c(C)cccc12`, the IC50 (HCT-8) was 150 nM, the IC50 (L1210) was 150 nM and the ILSmax [1] was 143%. It also gave an OD [1] of 45 mg/kg, a D50 [2] of 25 mg/kg and an OD (P388 [3]) of 45 mg/kg. For the same compound, the D50 (P388 [4]) was 6 mg/kg and the ILSmax (P388 [4]) was 152%.

With `COc1cc(NS(C)(=O)=O)ccc1Nc1c2ccccc2nc2ccc(C)cc12` the Δlog K (poly[d(A-T)]) was -0.22.

Work on `COc1ccc2c(Nc3ccc(NS(C)(=O)=O)cc3OC)c3ccccc3nc2c1` yielded a Δlog K (poly[d(A-T)]) of 0.26.

In the case of `CNC(=O)c1cccc2c(Nc3ccc(NS(C)(=O)=O)cc3OC)c3ccccc3nc12`, the Δlog K (poly[d(A-T)]) is reported as -0.03.

Compound `CNc1cc(NS(C)(=O)=O)ccc1Nc1c2cccc(C)c2nc2c(C)cccc12` has an IC50 (HCT-8) of 190 nM, an IC50 (L1210) of 91 nM and an ILSmax [1] of 125%. For the same compound, the OD [1] was 65 mg/kg, the D50 [2] was 25 mg/kg and the OD (P388 [3]) was 45 mg/kg. It also gave a D50 (P388 [4]) of 6 mg/kg and an ILSmax (P388 [4]) of 202%.

With `COc1cc(NS(C)(=O)=O)ccc1Nc1c2ccccc2nc2ccc(Cl)cc12` the Δlog K (poly[d(A-T)]) was -0.08.

Compound `COc1ccc2[nH]c3ccccc3c(=Nc3ccc(NS(C)(=O)=O)cc3OC)c2c1` has a Δlog K (poly[d(A-T)]) of -0.08.

With `CNC(=O)c1cccc2c(Nc3ccc(NS(C)(=O)=O)cc3OC)c3cccc(C)c3nc12` [ASULACRINE] the OD [1] was 30 mg/kg and the OD (P388 [3]) was 20 mg/kg.

`COc1cc(NS(C)(=O)=O)ccc1Nc1c2ccccc2nc2cc(C)ccc12` gave a Δlog K (poly[d(A-T)]) of 0.38.

Compound `COc1cc(NS(C)(=O)=O)ccc1Nc1c2ccccc2nc2cc(I)ccc12` has a Δlog K (poly[d(A-T)]) of 0.78.

`COc1cc(NS(C)(=O)=O)ccc1Nc1c2ccccc2nc2c(OC)cccc12` was tested, and the Δlog K (poly[d(A-T)]) was 0.37.

With `COc1cc(NS(C)(=O)=O)ccc1Nc1c2ccccc2nc2c(Cl)cccc12` the Δlog K (poly[d(A-T)]) was 0.19.

`COc1cc(NS(C)(=O)=O)ccc1Nc1c2ccccc2nc2cc(Br)ccc12` was tested, and the Δlog K (poly[d(A-T)]) was 0.72.

`COc1cc(NS(C)(=O)=O)ccc1Nc1c2ccccc2nc2cc(Cl)ccc12` showed a Δlog K (poly[d(A-T)]) of 0.49.

For `CNc1cc(NS(C)(=O)=O)ccc1Nc1c2ccccc2nc2ccccc12`, the OD [1] was 30 mg/kg and the OD (P388 [3]) was 13.3 mg/kg.

Source: ChEMBL document CHEMBL1123442 (J Med Chem, 1986)
